# Laboratory results published in ChEMBL document CHEMBL1131154, “Quantitative structure-activity relationships of 2, 4-diamino-5-(2-X-benzyl)pyrimidines versus bacterial and avian dihydrofolate reductase” (J Med Chem, 1998).
# What was measured:
# Dihydrofolate reductase [1] = molecular target: Dihydrofolate reductase (Lactobacillus casei, UniProt P00381); test: Inhibition of Dihydrofolate reductase from Lactobacillus casei; design: species or system Lacticaseibacillus casei
# Outline: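 L. casei DHFR, from lyophilized powder, dissolved to about 0.5 unit/mL in 0.05 M Tris pH 7.20 with 50 mM mercaptoethanol and stored at −20 °C. Dihydrofolate and NADPH solutions kept at 0 °C. Inhibitors in DMSO, final ≤0.5%. Stopped-flow spectrophotometry at 340 nm followed NADPH oxidation and dihydrofolate reduction. Ki with 95% confidence limits by jackknife.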
# [2] = Selectivity measured as log[1/Ki(Lactobacillus casei DHFR)]-log[1/Ki(chicken liver DHFR)]
# Outline: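 Selectivity index calculated as log(1/Ki) for L. casei DHFR minus log(1/Ki) for chicken liver DHFR. Both Ki values came from stopped-flow 340 nm NADPH-oxidation assays, with jackknife estimation.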
# Dihydrofolate reductase [3] = molecular target: T1, Dihydrofolate reductase (Gallus gallus, UniProt P00378); test: Inhibition of chicken liver Dihydrofolate reductase (dihydrofolate reductase)
# T1 sequence (P00378 whole entry): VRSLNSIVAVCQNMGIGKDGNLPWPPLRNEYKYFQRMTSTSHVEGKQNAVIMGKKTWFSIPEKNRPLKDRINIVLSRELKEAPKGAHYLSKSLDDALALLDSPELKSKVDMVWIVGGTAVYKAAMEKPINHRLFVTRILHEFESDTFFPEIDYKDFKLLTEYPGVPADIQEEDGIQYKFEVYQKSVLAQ
# Outline: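 Chicken liver DHFR vial (0.19 unit/mL) dissolved in 24 mL of 200 μM NADPH. Inhibitors in DMSO, final ≤0.5%. Activity with and without inhibitor read at 340 nm by stopped-flow spectrophotometry as NADPH is oxidized and dihydrofolate reduced.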
# Dihydrofolate reductase (Lactobacillus casei, UniProt P00381), sequence (P00381 whole entry): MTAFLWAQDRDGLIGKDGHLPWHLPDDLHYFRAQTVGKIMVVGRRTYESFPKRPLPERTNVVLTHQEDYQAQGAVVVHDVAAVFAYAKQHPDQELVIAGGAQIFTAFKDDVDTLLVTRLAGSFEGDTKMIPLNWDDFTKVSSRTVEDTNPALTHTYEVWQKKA
Ki (Dihydrofolate reductase [1]) [µM],Selectivity index [2],Ki (Dihydrofolate reductase [3]) [µM],SMILES
13.5,0.2,21.4,C=CCOc1ccccc1Cc1cnc(N)nc1N
20,0.09,,CCOc1ccccc1Cc1cnc(N)nc1N
79.4,-0.37,33.9,NC(=O)COc1ccccc1Cc1cnc(N)nc1N
35.5,-0.61,,CCCCOc1ccccc1Cc1cnc(N)nc1N
28.2,0.15,39.8,COCc1ccccc1Cc1cnc(N)nc1N
11.5,-0.12,8.71,Nc1ncc(Cc2ccccc2I)c(N)n1
110,-0.09,89.1,Nc1ncc(Cc2ccccc2O)c(N)n1
85.1,-0.57,22.9,CS(=O)(=O)Oc1ccccc1Cc1cnc(N)nc1N
9.55,0.49,,Cc1ccccc1Cc1cnc(N)nc1N
9.55,0.66,43.7,Nc1ncc(Cc2ccccc2F)c(N)n1
18.2,-0.3,9.12,Nc1ncc(Cc2ccccc2OCc2ccccc2)c(N)n1
10,0.46,28.8,COc1ccccc1Cc1cnc(N)nc1N
,0.49,,Nc1ncc(Cc2ccccc2)c(N)n1
100,-1.1,7.94,CCCCCCOc1ccccc1Cc1cnc(N)nc1N
9.55,0.26,17.4,Nc1ncc(Cc2ccccc2Cl)c(N)n1
,1.48,,COc1cccc(Cc2cnc(N)nc2N)c1
10,0.09,12.3,Nc1ncc(Cc2ccccc2Br)c(N)n1
